From PubChem BioAssay
WT yeast gro inh: growth inhibition of WT strain, primary screen, mitochondrial fusion inhibitor project, WT and mutant strains, chemical genetic | hit rate 2.1% among 190,000 | mitochondrial fusion phenotypic screen | inhibition, % at 10 µM; in the data active = inhibition above about 58%; tested in S. cerevisiae
EBV gp42 inh: Epstein-Barr virus gp42 inhibitors, primary screen, biochemical, uHTS, fluorescence polarization. AID 1085, 2008. hit rate 0.42% among 220,000. Glycoprotein 42 (Epstein-Barr virus (strain AG876)), Q1HVG2. inhibition, % (tested at 21.74 µM). Fluorescence polarization binding assay, mP read-out; in the data active = inhibition above about 50%
Target sequence (Q1HVG2 whole entry, looked up): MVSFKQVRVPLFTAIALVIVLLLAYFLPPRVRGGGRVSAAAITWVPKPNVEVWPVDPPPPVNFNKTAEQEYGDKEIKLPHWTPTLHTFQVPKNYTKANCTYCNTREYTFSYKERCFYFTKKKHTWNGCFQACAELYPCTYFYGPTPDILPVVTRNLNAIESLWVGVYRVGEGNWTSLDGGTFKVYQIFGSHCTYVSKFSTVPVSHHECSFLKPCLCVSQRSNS
Tb MetRS inh: T. brucei MetRS inhibitors, primary screen, biochemical, luminescence. inhibition, % at 11.9 µM. AID 624268, 2012. purified T. brucei MetRS, ATP depletion, Kinase-Glo luminescence. hit rate 0.4% among 360,000;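 active = inhibition above a per-plate cutoff of the control wells' mean inhibition plus 3 SD, cut at about 5.5% in these data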;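 note: 0% = DMSO wells median and 100% = median of wells with control inhibitor compound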
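System: purified T. brucei MetRS enzyme / Detection: Kinase-Glo luciferase luminescence reporting remaining unconsumed ATP / Medium: HEPES buffer with MgCl2, KCl, DTT, spermine, BSA, pyrophosphatase / Replication: singlicate, one well per compound / Evaluation: percent inhibition relative to median high and low control wells / Schedule: 2 h aminoacylation at 25 °C after 15 min preincubation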
GRIN3A LBD mod: binders of NR3A ligand-binding domain, primary screen, biophysical, differential scanning fluorimetry, uHTS | Glutamate receptor ionotropic, NMDA 3A (GRIN3A) ligand-binding domain | NR3A LBD differential scanning fluorimetry, Tm shift; 0% = protein alone, 100% = glycine-bound protein | Tm shift relative to glycine control, % at 25 µM | hit rate 2.5% among 340,000 | AID 1259313, 2017;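 active = melting temperature shift of at least 10% of the positive control shift, at one fixed dose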
CHOP inhibitor: inhibitors of CHOP promoter induction, primary screen, cell-based, unfolded protein response, luciferase reporter | CHO-K1 CHOP-promoter luciferase, tunicamycin-induced, 15-18 h | inhibition, % at 10 µM | AID 2732, 2010 | hit rate 3.8% among 220,000;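 active = compounds that reduced the stress-induced luciferase reporter signal by more than about 70% of percent inhibition, limit read from the data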;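 note: 0% = tunicamycin plus vehicle and 100% = wells without tunicamycin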
MPTP block: mitochondrial permeability transition pore inhibitors, primary screen, biochemical, isolated mouse mitochondria, absorbance; inhibition, % at 10 µM; hit rate 1.4% among 360,000; Ca2+ swelling absorbance, 30 min;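 active = inhibition of 50% or more, scaled per plate between neutral and stimulator controls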;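 note: 0% = DMSO wells given calcium and 100% = 1 mM EGTA wells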
MPTP counter: fluorescence retest of MPTP screen hits in isolated mitochondria, single concentration; shares compounds with MPTP block; membrane potential, Rhodamine 123 fluorescence; inhibition, % at 10 µM; hit rate 78% among 5,000; AID 624504, 2012; in the data active = inhibition above about 22%;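 note: 0% = DMSO vehicle and 100% = positive control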
MPTP swell DR: mitochondrial permeability transition pore inhibitors, dose response, biochemical, absorbance, uHTS hits. shares compounds with MPTP block. IC50, µM. hit rate 58% among 780. isolated mitochondria swelling; in the data active = IC50 below about 20 µM
MPTP cs DR: fluorescent counter-screen in isolated mitochondria, dose response, counter-screen for MPTP inhibitor project, biochemical, fluorescence, uHTS hits; shares compounds with MPTP block; isolated mitochondria counterscreen, fluorescence read-out; IC50, µM; hit rate 49% among 780; in the data active = IC50 below about 80 µM
* hit, by the source's call; i = inactive; . = not tested or not shown; ! = a repeat was not active. Most compounds without a hit are left out; they make up all but 6.4% or so of the library.

SMILES	WT yeast gro inh	EBV gp42 inh	Tb MetRS inh	GRIN3A LBD mod	CHOP inhibitor	MPTP block	MPTP counter	others
COc1ccccc1CNc1nc(NCCOc2ccccc2Cl)c2sccc2n1	.	.	0	.	.	50*	92*
N/C(=N\N=C/c1ccc(Br)cc1)N/N=C\c1ccc(Br)cc1	89	-15	0	28*	-4	59*	-6	MPTP swell DR=i;MPTP cs DR=37*
COCC(=O)Oc1c(Sc2ccccc2[N+](=O)[O-])c(C)nn1C(C)(C)C	-2	-17	-1	2	29	60*	62*
COc1ccccc1OC(=O)Nc1ccc(Cl)cc1	.	.	-1	10	.	58*	75*
CC1CCN(C(=S)Nc2ccc(SC(F)F)cc2)CC1	16	-1	0	-1	69	0	.
CN(c1ccccc1)S(=O)(=O)c1cccc(C(=O)NNC(=O)c2ccccc2)c1	-5	5	0	0	39	56*	38*
C=CC[C@@H](CC(=O)N[C@H](CO)Cc1ccccc1)C(=O)N[C@@H](COC(=O)[C@@H](CC=C)CC(=O)OC(C)(C)C)Cc1c[nH]c2ccccc12	.	.	0	-8	.	0	.
O=C(O)Cc1c[nH]c2ccccc12	.	.	0	0	.	-2	.
CCN1C(=O)/C(=C2\SC(=S)N(NC(=O)c3ccccc3O)C2=O)c2ccccc21	.	13	-1	14*	11	87*	32*
Cc1nn2c(NCc3ccccn3)c3c(nc2c1-c1ccccc1)CCC3	.	-1	0	2	56	2	.
COCCCN(C(=S)Nc1cc(Cl)cc(Cl)c1)C(C)c1ccccn1 (stereo not drawn)	.	-7	0	-2	27	91*	87*
Cc1ccc(NC(=O)CN2CCN(Cc3ccccc3)CC2)cc1F	.	.	-1	0	.	2	.
O=C(CNc1ccc(Br)cc1)NNC1=NCCC1	-4	-11	-1	-3	0	-1	.
C=CCN1C(=O)S/C(=C/c2ccc(Sc3nc4ccccc4[nH]3)o2)C1=O	4	-19	0	-1	38	91*	88*
Cc1ccc2[nH]c(O)c(N=Nc3nc4ccccc4s3)c2c1	.	14	0	-2	6	13	.
CC1CCC(C(C)C)C(OCC(O)CNC(C)(C)C)C1 (stereo not drawn)	7	-5	-1	-1	63	1	.
Cc1cc(N/N=C/c2c(O)ccc3ccccc23)nc(-c2ccccc2O)n1	1	-22	-1	14*	33	66*	52*
O=C(NCC(NS(=O)(=O)OCC(Cl)(Cl)Cl)c1ccccc1)C(F)(F)F (stereo not drawn)	.	.	0	-2	.	18	.
CCOC(=O)C1CCCN(C(=O)CCc2ccccc2)C1 (stereo not drawn)	-20	-14	-1	0	-5	-1	.
Cc1cc(Cl)ccc1NC(=S)NCCC(c1ccccc1)c1ccccc1	74*	10	-1	9	50	100*	97*
CCCCOc1ncnc2c1[nH]c1ccc(C)cc12	.	-14	0	1	57	83*	56*
Cc1ccc(NC(=O)CNc2ccc(Cl)c(Cl)c2)cc1S(=O)(=O)N(C)C	40	9	0	19*	47	96*	94*
